The values below come from ChEMBL document CHEMBL1137720, “New acyclic nucleosides analogues as potential analgesic, anti-inflammatory, anti-oxidant and anti-microbial derived from pyrimido[4,5-b]quinolines” (2009).

The species entered for one test is Mus musculus. Briefly: Analgesic activity in Swiss mouse assessed as reaction time after 60 mins by hot plate test. Type of test: functional.
Settings: not given
In a few lines:
(§1)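 Swiss mice of both sexes, 25–30 g, were housed at 22 ± 1 °C on a 12 h light/dark cycle with free access to diet and water. Hot-plate testing followed Turner's method.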
A general note: In hot-plate and tail-flick tests a longer latency is read as antinociception.
`O=c1c2c(-c3ccc(Cl)cc3)c3c(nc2nc2[nH]nc([C@H](O)[C@H](O)[C@H](O)[C@H](O)CO)n12)/C(=C/c1ccc(Cl)cc1)CCC3`: the Activity is 7.4 s.
Still for that read-out and setting: with `CC(=O)OC[C@@H](OC(C)=O)[C@@H](OC(C)=O)[C@H](/C=N/Nc1nc2nc3c(c(-c4ccc(Cl)cc4)c2c(=O)n1OC(C)=O)CCC/C3=C\c1ccc(Cl)cc1)OC(C)=O` the figure was 3.483 s.

The next test concerns Rattus norvegicus. Nature of the test: Antiinflammatory activity in Sprague-Dawley rat assessed as inhibition of carrageenan-induced paw edema after 3 hrs. Type of test: functional.
Settings: not given
In a few lines:
(§2)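 Adult female Sprague-Dawley rats, 150–180 g, were used (n = 6 per group). Paw volume increase after carrageenan was read at 1, 2, 3 and 4 h. % edema inhibition was calculated against untreated controls. The reference drug was given orally at 10 mg/kg as an aqueous suspension.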
In general terms: The carrageenan paw model is a standard test of acute inflammation.
Consider `O=c1c2c(-c3ccc(Cl)cc3)c3c(nc2nc2[nH]nc([C@H](O)[C@H](O)[C@H](O)[C@H](O)CO)n12)/C(=C/c1ccc(Cl)cc1)CCC3`, for which the “inhibition (INH)” value worked out at 42.03%.
Still for that read-out and setting: with `CC(=O)OC[C@@H](OC(C)=O)[C@@H](OC(C)=O)[C@H](/C=N/Nc1nc2nc3c(c(-c4ccc(Cl)cc4)c2c(=O)n1OC(C)=O)CCC/C3=C\c1ccc(Cl)cc1)OC(C)=O` the figure was 26.09%.

A further test relates to Rattus norvegicus. Briefly: Antiinflammatory activity in Sprague-Dawley rat assessed as inhibition of carrageenan-induced paw edema after 4 hrs. Type of test: functional.
Settings: not given
In a few lines:
as §2
With `O=c1c2c(-c3ccc(Cl)cc3)c3c(nc2nc2[nH]nc([C@H](O)[C@H](O)[C@H](O)[C@H](O)CO)n12)/C(=C/c1ccc(Cl)cc1)CCC3`, the “inhibition (INH)” value is given as 40.62%.
For the compound `CC(=O)OC[C@@H](OC(C)=O)[C@@H](OC(C)=O)[C@H](/C=N/Nc1nc2nc3c(c(-c4ccc(Cl)cc4)c2c(=O)n1OC(C)=O)CCC/C3=C\c1ccc(Cl)cc1)OC(C)=O`, the “inhibition (INH)” value amounted to 26.56%.

A further test concerns Pseudomonas aeruginosa. Briefly: Antibacterial activity against Pseudomonas aeruginosa ATCC 10145 at 100 ug/disk after 24 to 48 hrs by agar disk diffusion method. Type of test: functional. The note with it: read-out: DIZ. Put shortly: (§3)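 Agar disc diffusion used sterile 5 mm filter-paper discs loaded with 100 µg per disc, with DMSO as solvent. Plates were incubated 24–28 h at 37 °C and inhibition zone diameters measured: 6–10 mm slight, 11–15 mm moderate, >15 mm high. For MIC, discs carried varying amounts, and MIC was the lowest amount giving no visible growth.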
On the technique in general: A growth-free zone around the sample is the usual read-out of agar diffusion tests.
As to `O=c1c2c(-c3ccc(Cl)cc3)c3c(nc2nc2[nH]nc([C@H](O)[C@H](O)[C@H](O)[C@H](O)CO)n12)/C(=C/c1ccc(Cl)cc1)CCC3`, the zone of inhibition at 100 µg/disc is 22 mm.
Consider `CC(=O)OC[C@@H](OC(C)=O)[C@@H](OC(C)=O)[C@H](/C=N/Nc1nc2nc3c(c(-c4ccc(Cl)cc4)c2c(=O)n1OC(C)=O)CCC/C3=C\c1ccc(Cl)cc1)OC(C)=O`, for which the zone of inhibition at 100 µg/disc was found to be 13 mm.

Test system in a further test: not listed separately
Nature of the test: Antioxidant activity assessed as inhibition of ABTS-oxidation in 0.1 M phosphate buffer at pH 7. Type of test: functional.
Settings: not given
Put shortly:
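ABTS (60 µM, 2 mL) was mixed with MnO2 (25 mg/mL) in 0.1 M phosphate buffer pH 7, then shaken, centrifuged and filtered. Radical solution A734 was set to about 0.5. MeOH/buffer served as negative control.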
What is called inhibition is the change of the read-out against control, counted positive when it falls. As for `O=c1c2c(-c3ccc(Cl)cc3)c3c(nc2nc2[nH]nc([C@H](O)[C@H](O)[C@H](O)[C@H](O)CO)n12)/C(=C/c1ccc(Cl)cc1)CCC3`, the inhibition was found to be 81.5%.
As to `CC(=O)OC[C@@H](OC(C)=O)[C@@H](OC(C)=O)[C@H](/C=N/Nc1nc2nc3c(c(-c4ccc(Cl)cc4)c2c(=O)n1OC(C)=O)CCC/C3=C\c1ccc(Cl)cc1)OC(C)=O`, the inhibition turned out to be 40.7%.

In another test the test system is Rattus norvegicus. Nature of the test: Antiinflammatory activity in Sprague-Dawley rat assessed as inhibition of carrageenan-induced paw edema after 1 hr. In kind it is functional.
Settings: not given
Put shortly: as §2
Take `O=c1c2c(-c3ccc(Cl)cc3)c3c(nc2nc2[nH]nc([C@H](O)[C@H](O)[C@H](O)[C@H](O)CO)n12)/C(=C/c1ccc(Cl)cc1)CCC3`: the “inhibition (INH)” value was 62.5%.
On the same count and under the same terms, with `CC(=O)OC[C@@H](OC(C)=O)[C@@H](OC(C)=O)[C@H](/C=N/Nc1nc2nc3c(c(-c4ccc(Cl)cc4)c2c(=O)n1OC(C)=O)CCC/C3=C\c1ccc(Cl)cc1)OC(C)=O` the figure was 15.62%.

A further test relates to Candida albicans. Nature of the test: Antimicrobial activity against Candida albicans ATCC 14053 at 100 ug/disk after 5 days by agar disk diffusion method. Type of test: functional. The note with it: ATCC 14053, 120 h, read-out: DIZ.
For the compound `O=c1c2c(-c3ccc(Cl)cc3)c3c(nc2nc2[nH]nc([C@H](O)[C@H](O)[C@H](O)[C@H](O)CO)n12)/C(=C/c1ccc(Cl)cc1)CCC3`, the zone of inhibition at 100 µg/disc was determined as 12 mm.
The same measure, in the same setting: the result for `CC(=O)OC[C@@H](OC(C)=O)[C@@H](OC(C)=O)[C@H](/C=N/Nc1nc2nc3c(c(-c4ccc(Cl)cc4)c2c(=O)n1OC(C)=O)CCC/C3=C\c1ccc(Cl)cc1)OC(C)=O` reads 7 mm.

Another test has as its system Nucleic Acid. Nature of the test: Inhibition of bleomycin-induced DNA damage assessed as absorbance at 532 nm after 1 hr at 37 degC. Type of test: nucleic-acid assay.
Settings: not given
Put shortly: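 The 0.5 mL reaction contained calf thymus DNA (0.5 mg/mL), bleomycin sulfate (0.05 mg/mL), MgCl2 (5 mM), FeCl3 (50 µM) and compound at varying concentrations. After 1 h at 37 °C, the reaction was stopped with EDTA. TBA (1%) and HCl (25%) were added, followed by 10 min at 80 °C. After centrifugation, DNA damage was read as A532.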
As to `O=c1c2c(-c3ccc(Cl)cc3)c3c(nc2nc2[nH]nc([C@H](O)[C@H](O)[C@H](O)[C@H](O)CO)n12)/C(=C/c1ccc(Cl)cc1)CCC3`, the deltaA was determined as 0.026.

For a further test, the system named is Rattus norvegicus. Nature of the test: Antiinflammatory activity in Sprague-Dawley rat assessed as inhibition of carrageenan-induced paw edema after 2 hrs.
Settings: not given
Type of test: functional. In a few lines: as §2
With `O=c1c2c(-c3ccc(Cl)cc3)c3c(nc2nc2[nH]nc([C@H](O)[C@H](O)[C@H](O)[C@H](O)CO)n12)/C(=C/c1ccc(Cl)cc1)CCC3`, the “inhibition (INH)” value was 44%.
`CC(=O)OC[C@@H](OC(C)=O)[C@@H](OC(C)=O)[C@H](/C=N/Nc1nc2nc3c(c(-c4ccc(Cl)cc4)c2c(=O)n1OC(C)=O)CCC/C3=C\c1ccc(Cl)cc1)OC(C)=O`: the “inhibition (INH)” value was 20.37%.

The species named for the next test is Mus musculus. Nature of the test: Analgesic activity in Swiss mouse assessed as reaction time after 30 mins by hot plate test. Type of test: functional.
Settings: not given
Put shortly: as §1
As for `O=c1c2c(-c3ccc(Cl)cc3)c3c(nc2nc2[nH]nc([C@H](O)[C@H](O)[C@H](O)[C@H](O)CO)n12)/C(=C/c1ccc(Cl)cc1)CCC3`, the Activity was 4.65 s.
On the same count and under the same terms, the result for `CC(=O)OC[C@@H](OC(C)=O)[C@@H](OC(C)=O)[C@H](/C=N/Nc1nc2nc3c(c(-c4ccc(Cl)cc4)c2c(=O)n1OC(C)=O)CCC/C3=C\c1ccc(Cl)cc1)OC(C)=O` reads 3.5 s.

For another test, the species on record is Mus musculus. Nature of the test: Analgesic activity in Swiss mouse assessed as reaction time after 90 mins by hot plate test. Type of test: functional.
Settings: not given
Put shortly: as §1
In the case of `O=c1c2c(-c3ccc(Cl)cc3)c3c(nc2nc2[nH]nc([C@H](O)[C@H](O)[C@H](O)[C@H](O)CO)n12)/C(=C/c1ccc(Cl)cc1)CCC3`, the Activity turned out to be 9.567 s.
On the same count and under the same terms, with `CC(=O)OC[C@@H](OC(C)=O)[C@@H](OC(C)=O)[C@H](/C=N/Nc1nc2nc3c(c(-c4ccc(Cl)cc4)c2c(=O)n1OC(C)=O)CCC/C3=C\c1ccc(Cl)cc1)OC(C)=O` the figure was 4.033 s.

In another test the test system is Escherichia coli. Briefly: Antibacterial activity against Escherichia coli ATCC 23566 at 100 ug/disk after 24 to 48 hrs by agar disk diffusion method. In kind it is functional. The note with it: read-out: DIZ. Put shortly: as §3
As to `O=c1c2c(-c3ccc(Cl)cc3)c3c(nc2nc2[nH]nc([C@H](O)[C@H](O)[C@H](O)[C@H](O)CO)n12)/C(=C/c1ccc(Cl)cc1)CCC3`, the zone of inhibition at 100 µg/disc amounted to 24 mm.
Same read-out and setting: the result for `CC(=O)OC[C@@H](OC(C)=O)[C@@H](OC(C)=O)[C@H](/C=N/Nc1nc2nc3c(c(-c4ccc(Cl)cc4)c2c(=O)n1OC(C)=O)CCC/C3=C\c1ccc(Cl)cc1)OC(C)=O` reads 14 mm.

For the next test, the system named is Staphylococcus aureus. Briefly: Antibacterial activity against Staphylococcus aureus ATCC 25923 at 100 ug/disk after 24 to 48 hrs by agar disk diffusion method. In kind it is functional. Particulars: read-out: DIZ. Put shortly:
as §3
With `O=c1c2c(-c3ccc(Cl)cc3)c3c(nc2nc2[nH]nc([C@H](O)[C@H](O)[C@H](O)[C@H](O)CO)n12)/C(=C/c1ccc(Cl)cc1)CCC3`, the zone of inhibition at 100 µg/disc is 19 mm.
On the same count and under the same terms, with `CC(=O)OC[C@@H](OC(C)=O)[C@@H](OC(C)=O)[C@H](/C=N/Nc1nc2nc3c(c(-c4ccc(Cl)cc4)c2c(=O)n1OC(C)=O)CCC/C3=C\c1ccc(Cl)cc1)OC(C)=O` the figure was 11 mm.

Test system in a further test: not listed separately
Nature of the test: Antioxidant activity in Sprague-Dawley rat erythrocytes assessed as ABTS-induced hemolysis after 1 hr. In kind it is functional, Erythrocyte. More on the design: concentration or dose not given beside the values.
Settings: not given
Consider `O=c1c2c(-c3ccc(Cl)cc3)c3c(nc2nc2[nH]nc([C@H](O)[C@H](O)[C@H](O)[C@H](O)CO)n12)/C(=C/c1ccc(Cl)cc1)CCC3`, for which the Activity worked out at 4.23%.
Still for that read-out and setting: with `CC(=O)OC[C@@H](OC(C)=O)[C@@H](OC(C)=O)[C@H](/C=N/Nc1nc2nc3c(c(-c4ccc(Cl)cc4)c2c(=O)n1OC(C)=O)CCC/C3=C\c1ccc(Cl)cc1)OC(C)=O` the figure was 6.06%.

The next test has as its system Aspergillus fumigatus. Nature of the test: Antimicrobial activity against Aspergillus fumigatus ATCC 96918 at 100 ug/disk after 5 days by agar disk diffusion method. Type of test: functional. Particulars: ATCC 96918, 120 h, read-out: DIZ.
`O=c1c2c(-c3ccc(Cl)cc3)c3c(nc2nc2[nH]nc([C@H](O)[C@H](O)[C@H](O)[C@H](O)CO)n12)/C(=C/c1ccc(Cl)cc1)CCC3`: the zone of inhibition at 100 µg/disc turned out to be 16 mm.
On the same count and under the same terms, with `CC(=O)OC[C@@H](OC(C)=O)[C@@H](OC(C)=O)[C@H](/C=N/Nc1nc2nc3c(c(-c4ccc(Cl)cc4)c2c(=O)n1OC(C)=O)CCC/C3=C\c1ccc(Cl)cc1)OC(C)=O` the figure was 11 mm.
